The target of test [1] is T1, Peroxisome proliferator-activated receptor delta (Homo sapiens, UniProt Q03181).
T1 sequence (Q03181 whole entry): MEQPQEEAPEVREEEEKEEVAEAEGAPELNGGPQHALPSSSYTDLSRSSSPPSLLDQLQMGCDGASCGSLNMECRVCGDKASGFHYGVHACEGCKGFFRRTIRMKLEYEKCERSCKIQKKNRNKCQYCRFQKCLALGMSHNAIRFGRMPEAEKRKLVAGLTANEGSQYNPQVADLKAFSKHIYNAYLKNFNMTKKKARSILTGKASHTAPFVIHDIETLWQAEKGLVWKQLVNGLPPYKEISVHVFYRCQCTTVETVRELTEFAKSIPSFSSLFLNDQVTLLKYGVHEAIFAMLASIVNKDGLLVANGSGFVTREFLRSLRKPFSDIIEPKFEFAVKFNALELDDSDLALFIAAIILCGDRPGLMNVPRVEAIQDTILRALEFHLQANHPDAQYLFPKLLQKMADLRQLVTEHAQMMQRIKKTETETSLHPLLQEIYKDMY
Kind of test: Agonist activity at human PPARdelta ligand binding domain expressed in COS-1 cells after 24 hrs by luciferase reporter gene-based luminometric analysis. It is filed as cell-based. For orientation: A reporter such as luciferase makes a cellular process visible.

For test [2], the target named is T2, Peroxisome proliferator-activated receptor gamma (Homo sapiens, UniProt P37231).
T2 sequence (P37231 whole entry): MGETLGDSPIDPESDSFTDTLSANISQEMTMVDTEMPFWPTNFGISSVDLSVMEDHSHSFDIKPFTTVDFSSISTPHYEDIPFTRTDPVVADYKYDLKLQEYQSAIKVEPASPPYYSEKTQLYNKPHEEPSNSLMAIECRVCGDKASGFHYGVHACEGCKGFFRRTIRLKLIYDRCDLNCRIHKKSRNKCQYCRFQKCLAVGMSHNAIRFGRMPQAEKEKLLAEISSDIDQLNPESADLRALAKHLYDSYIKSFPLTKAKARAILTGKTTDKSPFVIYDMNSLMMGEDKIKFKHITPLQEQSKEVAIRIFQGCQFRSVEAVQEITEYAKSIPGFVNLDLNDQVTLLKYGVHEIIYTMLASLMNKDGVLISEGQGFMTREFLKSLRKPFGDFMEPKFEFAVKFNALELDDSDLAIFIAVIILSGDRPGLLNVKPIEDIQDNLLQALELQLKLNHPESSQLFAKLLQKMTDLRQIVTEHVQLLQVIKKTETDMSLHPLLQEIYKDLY
The format is cell-based, COS-1.

Test [3] has as its target T3, Peroxisome proliferator-activated receptor alpha (Homo sapiens, UniProt Q07869).
T3 sequence (Q07869 whole entry): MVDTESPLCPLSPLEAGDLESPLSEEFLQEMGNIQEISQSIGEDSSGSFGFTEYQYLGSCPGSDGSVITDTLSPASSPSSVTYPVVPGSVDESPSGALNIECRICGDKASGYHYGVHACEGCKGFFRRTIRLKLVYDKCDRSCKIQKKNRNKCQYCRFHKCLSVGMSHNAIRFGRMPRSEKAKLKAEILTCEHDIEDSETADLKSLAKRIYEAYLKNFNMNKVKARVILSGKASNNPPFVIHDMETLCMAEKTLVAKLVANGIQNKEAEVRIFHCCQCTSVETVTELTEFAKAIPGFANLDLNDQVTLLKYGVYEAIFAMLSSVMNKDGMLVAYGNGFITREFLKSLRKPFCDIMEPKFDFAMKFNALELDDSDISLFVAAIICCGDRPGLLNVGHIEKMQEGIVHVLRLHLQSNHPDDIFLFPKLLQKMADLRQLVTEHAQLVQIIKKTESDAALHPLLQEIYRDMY
Kind of test: Agonist activity at human PPARalpha ligand binding domain expressed in COS-1 cells co-transfected with Gal4 after 24 hrs by luciferase reporter gene assay. It is filed as cell-based.

The nature of test [4]: Induction of [14C]oleic acid oxidation in a human myotubes after 4 days by beta liquid scintillation counting. It is filed as functional. In short, it runs like this: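 Satellite cells from human abdominal muscle biopsies of healthy donors, differentiated to myotubes for 7 days in DMEM (5.5 mM glucose) with 2% FCS and 25 pM insulin. Then [1-14C]oleic acid (1 µCi/mL, 100 µM) in DPBS with 10 mM HEPES and 1 mM L-carnitine, 4 h at 37 °C. Trapped CO2 counted by scintillation, normalized to protein. EC50 from three independent experiments in quadruplicate, mean ± SD.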

By pEC50 is commonly meant the EC50 on a negative log10 scale, so that one unit is a factor of ten. A high value points to a low EC50.

pEC50: −log10 of the molar value.

For `CC/C=C\C/C=C\C/C=C\C/C=C\CC/C=C/C=C/C(=O)O`, the pEC50 in test [1] is below 6.00; in test [2], below 6.00; in test [3] it was 7.49.
Regarding `Cc1cc(SCc2sc(-c3ccc(C(F)(F)F)cc3)nc2C)ccc1OC(F)C(=O)O` (racemic), the pEC50 in test [1] is 7.26; in test [2], below 6.00; in test [3] it was 6.25; in test [4] it was 8.43.
On the same counts, the results for `CCc1cc(SCc2sc(-c3ccc(C(F)(F)F)cc3)nc2C)ccc1OC(F)C(=O)O` (racemic) are 6.54, below 6.00, 6.15 and 8.30.
As for `Cc1nc(-c2ccc(C(F)(F)F)cc2)sc1CSc1ccc(OC(F)C(=O)O)c(C(C)C)c1` (racemic), the pEC50 in test [1] is 6.24; in test [2], below 6.00; in test [3], 6.13; in test [4] it was 7.50.
The compound `Cc1cc(SCc2sc(-c3ccc(C(F)(F)F)cc3)nc2C)ccc1OCC(=O)O` [GW501516] gave a pEC50 in test [4] of 10.52.
For `CN(CCOc1ccc(CC2SC(=O)NC2=O)cc1)c1ccccn1` (configuration not stated) [ROSIGLITAZONE], the pEC50 in test [4] was below 6.00.

Source of the values: ChEMBL document CHEMBL1926536, “Synthesis, molecular modeling studies and biological evaluation of fluorine substituted analogs of GW 501516” (Bioorg Med Chem, 2011).
